Assay results reported in ChEMBL document CHEMBL5230175, “The war on hTG2: warhead optimization in small molecule human tissue transglutaminase inhibitors” (RSC Med Chem, 2023).

Tests used:
[1] = target: T1, Protein-glutamine gamma-glutamyltransferase (Homo sapiens) (UniProt P21980); test: Inhibition of human recombinant tissue transglutaminase expressed in Escherichia coli using Cbz-Glu-(gamma-p-nitrophenylester)Gly (AL5) as substrate assessed as substrate hydrolysis by measuring Kinact incubated for 20 mins by colorimetric analysis
T1 sequence (whole entry): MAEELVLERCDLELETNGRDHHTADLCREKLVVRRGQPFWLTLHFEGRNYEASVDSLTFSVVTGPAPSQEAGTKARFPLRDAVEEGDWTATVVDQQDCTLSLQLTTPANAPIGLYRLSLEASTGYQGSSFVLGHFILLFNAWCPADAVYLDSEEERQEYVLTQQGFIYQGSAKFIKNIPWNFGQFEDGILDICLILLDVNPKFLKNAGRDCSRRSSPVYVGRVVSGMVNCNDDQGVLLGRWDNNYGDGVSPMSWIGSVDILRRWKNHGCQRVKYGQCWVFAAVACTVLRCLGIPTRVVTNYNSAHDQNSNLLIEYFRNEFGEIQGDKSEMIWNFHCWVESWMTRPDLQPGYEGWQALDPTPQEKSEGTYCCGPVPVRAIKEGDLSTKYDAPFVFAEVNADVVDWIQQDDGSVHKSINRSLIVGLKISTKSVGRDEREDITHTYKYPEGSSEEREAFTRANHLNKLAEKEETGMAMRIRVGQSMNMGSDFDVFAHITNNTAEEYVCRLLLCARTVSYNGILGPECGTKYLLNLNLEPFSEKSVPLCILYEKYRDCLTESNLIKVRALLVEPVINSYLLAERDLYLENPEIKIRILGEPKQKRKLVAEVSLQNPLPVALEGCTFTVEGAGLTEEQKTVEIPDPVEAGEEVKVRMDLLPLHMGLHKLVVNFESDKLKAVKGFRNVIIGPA

[2] = Metabolic stability in pooled cryopreserved human hepatocytes assessed as half-life at 1 uM measured upto 120 mins by LC-MS/MS analysis; type: ADME, cell-based, Hepatocyte
Summary of the method: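 Samples were taken at 0, 5, 15, 30, 60 and 120 min, acetonitrile-quenched with internal standard, and analysed by LC-MS/MS. Half-life came from exponential decay of the parent/IS ratio relative to T = 0.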

[3] = Metabolic stability in human whole blood assessed as half-life at 1 to 5 uM measured upto 120 mins by LC-MS/MS analysis; type: ADME, tissue-based; settings: dose 1-5 µM
Summary of the method: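 Pooled human whole blood (K3-EDTA) was spiked to 1 or 5 μM compound. Aliquots taken at 0, 15, 30, 60 and 120 min were quenched in acetonitrile with 0.1% formic acid and internal standard, then analysed by LC-MS/MS. Percent parent remaining is the peak-area ratio versus T = 0; half-life comes from an exponential decay fit.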

[4] = target: T2, Protein-glutamine gamma-glutamyltransferase (Homo sapiens, UniProt P21980); test: Irreversible inhibition of human recombinant tissue transglutaminase expressed in Escherichia coli using Cbz-Glu-(gamma-p-nitrophenylester)Gly (AL5) as substrate assessed as substrate hydrolysis by measuring KI incubated for 20 mins by colorimetric analysis
T2 sequence (P21980 whole entry): T1 sequence (whole entry)

[5] = target: T1, Protein-glutamine gamma-glutamyltransferase (Homo sapiens); test: Irreversible inhibition of human recombinant tissue transglutaminase expressed in Escherichia coli using Cbz-Glu-(gamma-p-nitrophenylester)Gly (AL5) as substrate assessed as substrate hydrolysis by measuring Kinact/Ki ratio incubated for 20 mins by colorimetric analysis
[6] = target: T1, Protein-glutamine gamma-glutamyltransferase (Homo sapiens); test: Irreversible inhibition of human recombinant tissue transglutaminase expressed in Escherichia coli using Cbz-Glu-(gamma-p-nitrophenylester)Gly (AL5) as substrate assessed as substrate hydrolysis by measuring Kinact/Ki ratio by linear regression analysis
Summary of the method: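 For TG2/AL5 under Kitz–Wilson conditions (100 μM AL5, pH 6.9 MOPS, 25 °C, 405 nm), kinact/KI was taken from simple linear regression of kobs against corrected inhibitor concentration at the lowest inhibitor concentrations.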

[7] = GSH reactivity in aqueous buffer assessed as GSH adduct formation by measuring corrected intrinsic second order rate constant (K2 corrected) by HPLC analysis; type: physicochemical
Summary of the method: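 GSH stock diluted to final 15 mM in aqueous buffer (pH 8.0 used, 7.4 too slow), reaction started with inhibitor at final 0.5 mM, 2% v/v DMSO. Incubated at 22 °C and aliquots taken over at least 5–6 half-lives. HPLC with UV 214/254 nm tracked adduct growth and inhibitor loss, fitted mono-exponentially to give pseudo-first-order kobs. kobs was divided by [thiol] and then by the thiolate fraction (pKa 8.7) to give kcorr2. Run in duplicate.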

[8] = target: T1, Protein-glutamine gamma-glutamyltransferase (Homo sapiens); test: Irreversible inhibition of human TG2 using Cbz-Glu-(gamma-p-nitrophenylester)Gly (AL5) as substrate assessed as substrate hydrolysis by measuring observed binding constant incubated for 20 mins by colorimetric assay
[9] = target: T3, Protein-glutamine gamma-glutamyltransferase K (Homo sapiens) (UniProt P22735); test: Irreversible inhibition of human TG1 using Cbz-Glu-(gamma-p-nitrophenylester)Gly (AL5) as substrate assessed as substrate hydrolysis by measuring observed binding constant incubated for 100 mins by colorimetric assay
T3 sequence (whole entry): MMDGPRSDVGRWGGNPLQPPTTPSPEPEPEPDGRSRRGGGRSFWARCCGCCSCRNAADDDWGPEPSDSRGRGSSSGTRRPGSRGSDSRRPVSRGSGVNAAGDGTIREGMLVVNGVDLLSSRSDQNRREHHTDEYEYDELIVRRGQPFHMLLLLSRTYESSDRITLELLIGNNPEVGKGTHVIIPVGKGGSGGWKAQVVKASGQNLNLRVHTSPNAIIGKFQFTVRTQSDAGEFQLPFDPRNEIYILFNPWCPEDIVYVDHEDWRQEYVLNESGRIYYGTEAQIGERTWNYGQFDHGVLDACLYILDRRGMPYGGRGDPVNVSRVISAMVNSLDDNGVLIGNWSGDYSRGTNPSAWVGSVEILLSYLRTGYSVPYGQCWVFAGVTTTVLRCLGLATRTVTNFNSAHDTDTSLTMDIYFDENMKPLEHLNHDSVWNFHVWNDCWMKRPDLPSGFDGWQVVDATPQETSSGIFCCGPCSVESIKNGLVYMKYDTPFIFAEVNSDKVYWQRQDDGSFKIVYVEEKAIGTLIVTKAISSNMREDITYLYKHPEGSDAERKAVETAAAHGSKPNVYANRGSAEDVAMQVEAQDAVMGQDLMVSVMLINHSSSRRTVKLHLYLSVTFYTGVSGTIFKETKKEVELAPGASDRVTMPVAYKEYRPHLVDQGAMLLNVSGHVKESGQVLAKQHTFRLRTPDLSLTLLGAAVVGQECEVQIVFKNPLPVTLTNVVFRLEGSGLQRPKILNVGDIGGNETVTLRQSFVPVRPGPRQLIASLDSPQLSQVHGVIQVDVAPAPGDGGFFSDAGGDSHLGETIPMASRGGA

[10] = target: T4, Coagulation factor XIII A chain (Homo sapiens) (UniProt P00488); test: Reversible inhibition of human factor XIIIa using peptidic FRET-quenched probe A101 as substrate by fluorescence based assay relative to control; settings: concentration not given here
T4 sequence (whole entry): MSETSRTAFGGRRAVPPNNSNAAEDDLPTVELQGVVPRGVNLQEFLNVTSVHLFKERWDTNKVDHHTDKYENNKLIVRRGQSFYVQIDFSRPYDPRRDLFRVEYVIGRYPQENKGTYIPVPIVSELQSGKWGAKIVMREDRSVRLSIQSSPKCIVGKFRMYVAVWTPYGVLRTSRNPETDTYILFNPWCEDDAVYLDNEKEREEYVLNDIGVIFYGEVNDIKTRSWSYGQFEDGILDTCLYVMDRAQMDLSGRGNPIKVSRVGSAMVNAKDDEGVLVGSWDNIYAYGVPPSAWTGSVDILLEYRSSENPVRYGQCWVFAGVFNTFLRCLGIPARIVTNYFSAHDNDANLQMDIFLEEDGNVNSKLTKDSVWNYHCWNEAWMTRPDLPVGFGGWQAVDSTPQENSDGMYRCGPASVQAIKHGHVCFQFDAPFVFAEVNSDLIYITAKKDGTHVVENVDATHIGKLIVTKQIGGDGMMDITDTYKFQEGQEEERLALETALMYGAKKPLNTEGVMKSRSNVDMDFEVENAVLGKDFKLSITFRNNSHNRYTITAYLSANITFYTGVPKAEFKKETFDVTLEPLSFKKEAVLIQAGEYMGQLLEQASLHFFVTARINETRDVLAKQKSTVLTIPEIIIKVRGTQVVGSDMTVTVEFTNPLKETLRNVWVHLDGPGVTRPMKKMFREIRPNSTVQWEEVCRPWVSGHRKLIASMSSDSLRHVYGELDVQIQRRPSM

[11] = Ratio of Kinact/Ki for inhibition of human tissue transglutaminase assessed as substrate hydrolysis to corrected second order rate constant (K2 corrected) for GSH reactivity in aqueous buffer assessed as GSH adduct formation; type: physicochemical
[12] = target: T2, Protein-glutamine gamma-glutamyltransferase; test: Reversible inhibition of human recombinant tissue transglutaminase expressed in Escherichia coli using Cbz-Glu-(gamma-p-nitrophenylester)Gly (AL5) as substrate assessed as substrate hydrolysis by measuring Ki incubated for 20 mins by colorimetric analysis
Summary of the method: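 For TG2 reversible inhibition, the same AL5 colorimetric assay (MOPS pH 6.9, 7.5 mM CaCl2, 0.25 μM TG2, 405 nm) was run at 100 and 50 μM AL5. Initial rates were taken over the first 10% conversion of the uninhibited control, and 1/v0 was plotted against [I] in a Dixon plot; Ki came from the intersection of the lines.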

Compound | Kinact [1] | half-life at 1 µM [2] | half-life at up to 5 µM [3] | Ki [4] | Ratio [5] | Ratio [6] | K [7] | K [8] | K [9] | inhibition [10] | Ratio [11] | Ki [12]
C=C(Cl)C(=O)NCC(=O)N1CCN(C(=O)C23CC4CC(CC(C4)C2)C3)CC1 | 7.28 min⁻¹ | 1.53 h | 0.533 h | 2.32 µM | 3130 10^3/M/min | 3140 10^3/M/min | 59.387 10^-3/M/min | 0.509 min⁻¹ | 0.022 min⁻¹ | 76% | 0.053 | –
C[S+]([O-])CCCCN=C=S (configuration not stated) [SULFORAPHANE] | 0.27 min⁻¹ | – | – | 366 µM | – | – | – | – | – | – | – | –
[N-]=[N+]=CC(=O)NCC(=O)N1CCN(C(=O)C23CC4CC(CC(C4)C2)C3)CC1 | 2.82 min⁻¹ | – | – | 26.3 µM | 107 10^3/M/min | 95 10^3/M/min | – | – | – | – | – | –
CC(=O)C(=O)NCC(=O)N1CCN(C(=O)C23CC4CC(CC(C4)C2)C3)CC1 | – | – | – | – | – | – | – | – | – | – | – | 154 µM
C=C(C(=O)NCC(=O)N1CCN(C(=O)C23CC4CC(CC(C4)C2)C3)CC1)C(F)(F)F | 5.22 min⁻¹ | – | – | 30.6 µM | 171 10^3/M/min | 209 10^3/M/min | – | – | – | – | – | –
O=C(NCC(=O)N1CCN(C(=O)C23CC4CC(CC(C4)C2)C3)CC1)C(F)Cl (configuration not stated) | 1.57 min⁻¹ | – | – | 88.5 µM | 17.8 10^3/M/min | 16 10^3/M/min | – | – | – | – | – | –
C=C(F)C(=O)NCC(=O)N1CCN(C(=O)C23CC4CC(CC(C4)C2)C3)CC1 | 1.17 min⁻¹ | – | – | 38.4 µM | 30.4 10^3/M/min | 28.5 10^3/M/min | – | – | – | – | – | –
C=C(Br)C(=O)NCC(=O)N1CCN(C(=O)C23CC4CC(CC(C4)C2)C3)CC1 | 4.69 min⁻¹ | – | – | 1.95 µM | 2410 10^3/M/min | 2320 10^3/M/min | – | 0.497 min⁻¹ | 0.018 min⁻¹ | – | – | –
O=C(CN=C=S)N1CCN(C(=O)C23CC4CC(CC(C4)C2)C3)CC1 | 0.23 min⁻¹ | – | – | 8.83 µM | 26.3 10^3/M/min | 17.7 10^3/M/min | – | – | – | – | – | –
C#CC(=O)NCC(=O)N1CCN(C(=O)C23CC4CC(CC(C4)C2)C3)CC1 | 6.83 min⁻¹ | – | – | 70.1 µM | 97.5 10^3/M/min | 87.7 10^3/M/min | – | – | – | – | – | –
C/C=C/C(=O)NCC(=O)N1CCN(C(=O)C23CC4CC(CC(C4)C2)C3)CC1 | – | – | – | 61.8 µM | 8.3 10^3/M/min | 6.7 10^3/M/min | – | – | – | – | – | –
